ChEMBL document CHEMBL3351811, “Synthesis of heteroaryl/aryl kojic acid conjugates as stimulators of glucose uptake by GLUT4 translocation” (Eur J Med Chem, 2014)
Active and inactive are the calls of the source. No cut-off for these calls is given here.

Experiments:
Assay type in all cases: cell-based
[1] = target: T1, Solute carrier family 2, facilitated glucose transporter member 4 (Rattus norvegicus) (UniProt P19357); assay: Induction of rat GLUT4 translocation in rat L6 cells expressing myc-tagged GLUT4 incubated for 3 hrs by antibody-coupled colourimetric assay
T1 sequence (whole entry): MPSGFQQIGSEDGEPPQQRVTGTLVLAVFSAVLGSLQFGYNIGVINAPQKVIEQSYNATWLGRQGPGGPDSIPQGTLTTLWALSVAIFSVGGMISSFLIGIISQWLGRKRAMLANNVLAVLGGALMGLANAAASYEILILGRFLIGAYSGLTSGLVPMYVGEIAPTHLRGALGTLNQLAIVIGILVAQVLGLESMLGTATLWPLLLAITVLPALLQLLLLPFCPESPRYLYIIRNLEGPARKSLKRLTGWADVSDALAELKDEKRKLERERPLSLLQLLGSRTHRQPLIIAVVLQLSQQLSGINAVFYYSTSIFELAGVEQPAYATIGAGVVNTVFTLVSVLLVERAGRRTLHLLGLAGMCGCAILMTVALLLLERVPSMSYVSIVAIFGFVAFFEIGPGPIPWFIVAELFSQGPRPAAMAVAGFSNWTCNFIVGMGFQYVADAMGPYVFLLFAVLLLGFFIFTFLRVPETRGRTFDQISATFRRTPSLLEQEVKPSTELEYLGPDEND
How it was run: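 L6-GLUT4myc myotubes, non-permeabilized, treated 3 h with vehicle (DMSO), insulin 100 nM or compound at 5, 10, 25 µM. Fixed in 3% paraformaldehyde 30 min, glycine-quenched, milk-blocked, then anti-myc 1.0 µg/ml 1 h. HRP secondary with o-phenylenediamine read-out at OD 492 nm. Triplicates, three independent experiments; expressed as fold over unstimulated cells.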

[2] = target: T1, Solute carrier family 2, facilitated glucose transporter member 4 (Rattus norvegicus); assay: Stimulation of rat GLUT4-mediated glucose uptake in rat L6 cells expressing myc-tagged GLUT4 at 10 uM incubated for 16 hrs in presence of 1 uM PI3K inhibitor wortmannin by scintillation counting based 2-[3H]DG uptake assay
How it was run: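 Differentiated L6-GLUT4myc myotubes treated with compound at 10 µM, with wortmannin (1 µM) present for the final hour. Uptake then measured 5 min at room temperature in HEPES-buffered saline with 10 µM 2-DG (0.5 µCi/ml 2-[3H]DG), followed by lysis and scintillation counting. Cytochalasin B (25 µM) nonspecific uptake subtracted; duplicates normalized to protein, expressed versus control.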

[3] = target: T1, Solute carrier family 2, facilitated glucose transporter member 4 (Rattus norvegicus); assay: Stimulation of rat GLUT4-mediated glucose uptake in rat L6 cells expressing myc-tagged GLUT4 at 10 uM incubated for 16 hrs by scintillation counting based 2-[3H]DG uptake assay
How it was run: (§1)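 Differentiated L6-GLUT4myc myotubes (2% FBS, 6–7 days after seeding) exposed to compound for 16 h; insulin 100 nM as positive control. Uptake measured 5 min at room temperature in HEPES-buffered saline with 10 µM 2-DG (0.5 µCi/ml 2-[3H]DG), then lysis and scintillation counting. Cytochalasin B (25 µM) background subtracted. Duplicates normalized to total protein; percent stimulation versus control cells.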

L6 = assay: Toxicity in rat L6 cells expressing myc-tagged rat GLUT4 assessed as inhibition of glucose uptake at 10 uM incubated for 16 hrs by scintillation counting based 2-[3H]DG uptake assay; details: l6, 16 h; how it was run: as §1
[4] = target: T1, Solute carrier family 2, facilitated glucose transporter member 4 (Rattus norvegicus); assay: Stimulation of rat GLUT4-mediated glucose uptake in rat L6 cells expressing myc-tagged GLUT4 incubated for 16 hrs by scintillation counting based 2-[3H]DG uptake assay; how it was run: as §1

Activity [1] | Activity [2] | fold change (FC) [3] | Activity [3] | Activity [4] | SMILES | Activity (L6)
Dose-dependent effect | inactive | 1.34 | – | – | O=c1cc(CO)oc(C(c2ccccc2)c2ccc(O)cc2)c1O (stereo not given) | –
– | – | – | inactive | – | CCCCCn1cc(C(c2ccccc2)c2oc(CO)cc(=O)c2O)c2ccccc21 (stereo not given) | Toxic
– | – | – | inactive | – | O=c1cc(CO)oc(C(c2ccccc2)c2csc3ccccc23)c1O (stereo not given) | –
– | – | – | inactive | – | N#Cc1ccc2[nH]cc(C(c3ccccc3)c3oc(CO)cc(=O)c3O)c2c1 (stereo not given) | –
– | – | – | inactive | – | O=c1cc(CO)oc(C(c2ccccc2)c2c[nH]c3ccccc23)c1O (stereo not given) | Toxic
– | – | – | inactive | – | O=c1cc(CO)oc(C(c2ccccc2)c2c(-c3ccccc3)[nH]c3ccccc23)c1O (stereo not given) | Toxic
– | – | – | inactive | – | O=c1cc(CO)oc(C(c2ccccc2)c2cn(Cc3ccccc3)c3ccccc23)c1O (stereo not given) | Toxic
Dose-dependent effect | inactive | 1.33 | – | Dose-dependent effect | O=c1cc(CO)oc(C(Sc2ccccc2)c2ccccc2)c1O (stereo not given) | –
Dose-dependent effect | inactive | 1.25 | – | Dose-dependent effect | COc1ccc2[nH]cc(C(c3ccccc3)c3oc(CO)cc(=O)c3O)c2c1 (stereo not given) | –
– | – | – | inactive | – | Cn1cc(C(c2ccccc2)c2oc(CO)cc(=O)c2O)c2ccccc21 (stereo not given) | –
Dose-dependent effect | inactive | 1.21 | – | – | Cc1ccc(C(c2ccccc2)c2oc(CO)cc(=O)c2O)s1 (stereo not given) | –
– | – | – | inactive | – | O=c1cc(CO)oc(C(c2ccccc2)c2ccc[nH]2)c1O (stereo not given) | –

More lines, now with the values behind:

SMILES | Activity [1] | Activity [2] | fold change (FC) [3] | Activity [3] | Activity [4] | Activity (L6)
O=c1cc(CO)oc(C(c2ccc(Cl)cc2)c2c[nH]c3ccccc23)c1O (stereo not given) | – | – | – | inactive | – | Toxic
COc1ccc(C(c2oc(CO)cc(=O)c2O)c2c[nH]c3ccccc23)cc1 (stereo not given) | – | – | – | inactive | – | Toxic
COc1cccc(C(c2oc(CO)cc(=O)c2O)c2c[nH]c3ccccc23)c1OC (stereo not given) | Dose-dependent effect | inactive | 1.25 | – | Dose-dependent effect | –
CCCCCCCCC(c1oc(CO)cc(=O)c1O)c1c[nH]c2ccccc12 (stereo not given) | – | – | – | inactive | – | –
O=c1cc(CO)oc(C(c2ccc(Br)cc2)c2c[nH]c3ccccc23)c1O (stereo not given) | – | – | – | inactive | – | Toxic
O=c1cc(CO)oc(C(c2ccc3ccccc3c2)c2c[nH]c3ccccc23)c1O (stereo not given) | – | – | – | inactive | – | Toxic
COc1ccc(OC)c(C(c2oc(CO)cc(=O)c2O)c2c[nH]c3ccccc23)c1 (stereo not given) | Dose-dependent effect | inactive | 1.21 | – | Dose-dependent effect | –
CCCCC(c1oc(CO)cc(=O)c1O)c1c[nH]c2ccccc12 (stereo not given) | – | – | – | inactive | – | –
O=c1cc(CO)oc(C(c2ccc(F)cc2)c2c[nH]c3ccccc23)c1O (stereo not given) | – | – | – | inactive | – | Toxic
COc1ccc(SC(c2ccccc2)c2oc(CO)cc(=O)c2O)cc1 (stereo not given) | Dose-dependent effect | inactive | 1.38 | – | Dose-dependent effect | –
